Each structure is given as a SMILES string. A value given as a limit tells only on which side of the number the result lay.

These results are taken from ChEMBL document CHEMBL3525963, “Tissue distribution and elimination of [14C]apixaban in rats” (Drug Metab Dispos, 2011).

What all share (format): ADME, organism-based
What all share (set-up): dose 5 mg/kg, dosed compound name [14C]-apixaban, route oral
Conditions in all cases: in vivo

One series deals with Spleen. Briefly: Biodistribution in pregnant Sprague-Dawley rat spleen at 5 mg/kg, po administered as single dose measured after 0.5 hrs.
For series [1], the system named is Rattus norvegicus. Briefly: Biodistribution in pregnant Sprague-Dawley rat kidney cortex at 5 mg/kg, po administered as single dose measured after 0.5 hrs.
The test system of the next series is Liver. Briefly: Biodistribution in female Sprague-Dawley rat liver at 5 mg/kg, po administered as single dose measured after 0.5 hrs. In a few lines:
(§1)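 Quantitative whole-body autoradiography was run after a single 5 mg/kg (100 μCi/kg) oral gavage to fasted female or pregnant SD rats, one rat per time point. Carcasses were frozen in hexane/dry ice, and 40 µm sagittal sections were dried at −20°C for at least 48 h. Sections were exposed to a phosphor plate alongside [14C]glucose standards (0.001–6.5 µCi/g). Results are µg eq/g, with LLOQ 0.037 µg eq/g.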

Series [2] concerns Rattus norvegicus. Briefly: Biodistribution in fetal liver of pregnant Sprague-Dawley rat at 5 mg/kg, po administered as single dose measured after 0.5 hrs. In a few lines: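 Pregnant rats, 270-319 g and fasted overnight, received [14C]apixaban by oral gavage at 100 μCi/kg in 0.5% Tween 80/Labrafil. One dam per time point was euthanized and frozen in hexane/dry ice. Fetal tissue radioactivity was measured by QWBA on 40 µm sagittal sections calibrated with [14C]glucose standards. Values are in µg eq/g, with LLOQ 0.037 μg eq/g.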

A short description of series [3]: Drug level in lactating Sprague-Dawley rat milk at 5 mg/kg, po administered as single dose after 0 to 24 hrs.
Series [4] has as its system Brain. Briefly: Biodistribution in female Sprague-Dawley rat brain at 5 mg/kg, po administered as single dose measured after 1 hr. In a few lines: (§2)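 [14C]Apixaban (1.0 mg/mL, 20 μCi/mL in 0.5% Tween 80 in Labrafil) given as a single oral gavage of 5 mg/kg (100 μCi/kg) to fasted female SD rats, one rat per time point. Carcasses were frozen in hexane/dry ice and cut into 40 µm sagittal sections for QWBA against [14C]glucose standards. Brain radioactivity is reported as µg eq/g, with LLOQ 0.037 µg eq/g.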

A short description of series [5]: Drug level in lactating Sprague-Dawley rat milk at 5 mg/kg, po administered as single dose after 0.5 hrs.
The subject of series [6] is Brain. Briefly: Biodistribution in female Sprague-Dawley rat brain at 5 mg/kg, po administered as single dose measured after 72 hrs. A digest of the protocol: as §2
Series [7] concerns Rattus norvegicus. Briefly: Biodistribution in male Sprague-Dawley rat kidney cortex at 5 mg/kg, po administered as single dose measured after 72 hrs. In a few lines:
(§3)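 Fasted male SD rats (225-252 g) each received one oral gavage dose of [14C]apixaban, 5 mg/kg (100 μCi/kg), in 0.5% Tween 80/Labrafil vehicle. One rat was killed per time point, from 0.5 to 168 h. Frozen carcasses were cut into 40 µm sagittal whole-body sections and read by QWBA phosphor imaging against [14C]glucose calibrants. Results are in µg apixaban eq/g; BLQ <0.037 µg eq/g.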

For series [8], the system named is Brain. Briefly: Biodistribution in female Sprague-Dawley rat brain at 5 mg/kg, po administered as single dose measured after 4 hrs. In a few lines:
as §2

Series [9] deals with Pancreas. Briefly: Biodistribution in pregnant Sprague-Dawley rat pancreas at 5 mg/kg, po administered as single dose measured after 48 hrs. In a few lines:
(§4)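 Pregnant SD rats (270-319 g) were fasted overnight and given one oral gavage of 5 mg/kg (100 μCi/kg) in 0.5% Tween 80 in Labrafil. One rat was euthanized per time point (0.5, 1, 4, 8, 24, 48 h) and the carcass frozen. 40 µm sagittal sections were phosphor-imaged against [14C]glucose standards and results reported as µg eq/g; LLOQ 0.037 µg eq/g.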

In series [10] the test system is Rattus norvegicus. Briefly: Biodistribution in fetal kidney of pregnant Sprague-Dawley rat at 5 mg/kg, po administered as single dose measured after 8 hrs. A digest of the protocol:
(§5)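 Fasted pregnant SD rats (n=6, 270-319 g) each received one oral gavage dose of [14C]apixaban, 5 mg/kg (100 μCi/kg), in 0.5% Tween 80/Labrafil. One rat was killed at each of 0.5, 1, 4, 8, 24 and 48 h. Carcasses were frozen in hexane/dry ice, cut into 40 µm sagittal sections, exposed to phosphor plates and quantified against [14C]glucose standards as µg eq/g. LLOQ was 0.037 µg eq/g.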

The next series relates to Heart. Briefly: Biodistribution in female Sprague-Dawley rat heart at 5 mg/kg, po administered as single dose measured after 24 hrs. In a few lines: as §1
In series [11] the test system is Brain. Briefly: Biodistribution in pregnant Sprague-Dawley rat brain at 5 mg/kg, po administered as single dose measured after 48 hrs. A digest of the protocol:
as §5

The test system of another series is Adrenal gland. Briefly: Biodistribution in female Sprague-Dawley rat adrenal gland at 5 mg/kg, po administered as single dose measured after 1 hr. A digest of the protocol: (§6)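 [¹⁴C]Apixaban given by oral gavage at 5 mg/kg (100 μCi/kg) in 0.5% Tween 80 in Labrafil (1.0 mg/mL dosing solution) to rats fasted overnight through 4 h post-dose. One rat per time point; carcass frozen in hexane/dry ice. Quantitative whole-body autoradiography used 40 µm sagittal sections and a phosphor imaging plate calibrated with [¹⁴C]glucose standards (0.001–6.5 μCi/g). Read-out in µg eq apixaban/g; LLOQ 0.037 μg eq/g.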

Another series has as its system Lung. Briefly: Biodistribution in pregnant Sprague-Dawley rat lung at 5 mg/kg, po administered as single dose measured after 48 hrs. A digest of the protocol: as §4
The next series has as its system Thymus. Briefly: Biodistribution in male Sprague-Dawley rat thymus at 5 mg/kg, po administered as single dose measured after 0.5 hrs. In a few lines:
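[14C]apixaban (1.0 mg/mL, 20 μCi/mL) in 0.5% Tween 80 in Labrafil, given by oral gavage at 100 μCi/kg to male rats (225-252 g) fasted overnight through 4 h post-dose. One rat per time point. Carcasses frozen in hexane/dry ice and cut into 40 µm sagittal sections. QWBA read on phosphor plates against [14C]glucose standards, reported as µg eq/g. LLOQ 0.037 µg eq/g.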

For series [12], the system named is Blood. Briefly: Biodistribution in male Sprague-Dawley rat blood at 5 mg/kg, po administered as single dose measured after 72 hrs. A digest of the protocol: as §3
Series [13] deals with Rattus norvegicus. Briefly: Biodistribution in pregnant Sprague-Dawley rat bone marrow at 5 mg/kg, po administered as single dose measured after 8 hrs.
Series [14] is described as follows: Drug metabolism in Sprague-Dawley rat milk assessed as apixaban level at 5 mg/kg, po after 1 to 24 hrs by HPLC method. In a few lines: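 After a 5 mg/kg oral dose, samples were radioprofiled by HPLC. The column was C18 with a 0.4% formic acid (pH 3.2)/acetonitrile gradient at 0.7 mL/min. Fractions were collected every 0.25 min and counted for radioactivity. Peaks were identified by ESI LC/MS/MS against synthetic standards. Milk was taken at 1, 6, 12 and 24 h.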

The subject of series [15] is Pancreas. Briefly: Biodistribution in female Sprague-Dawley rat pancreas at 5 mg/kg, po administered as single dose measured after 0.5 hrs. A digest of the protocol: as §6
Series [16] deals with Blood. Briefly: AUC (0 to t) in pregnant Sprague-Dawley rat blood at 5 mg/kg, po administered as single dose.
Series [17] deals with Blood. Briefly: Biodistribution in female Sprague-Dawley rat blood at 5 mg/kg, po administered as single dose measured after 8 hrs. In a few lines: as §6

`COc1ccc(-n2nc(C(N)=O)c3c2C(=O)N(c2ccc(N4CCCC[14C]4=O)cc2)CC3)cc1`: the Radiolabel recovery in the series with Spleen is 0.46 ugequiv/g; in the series on Rattus norvegicus [1], 2.11 ugequiv/g; in the series with Liver it was 2.67 µgequiv/g; with Rattus norvegicus [2] it was 0.16 ugequiv/g; in series [3], 4.6 µg/mL; in the series on Brain [4], less than 0.037 ugequiv/g. The Radiolabel recovery in series [5] is 2.75 µg/mL; with Brain [6] it was less than 0.037 ugequiv/g; with Rattus norvegicus [7], “Not detected assumed BLQ”; in the series on Brain [8] it was less than 0.037 ugequiv/g; in the series on Pancreas [9] it was “Not detected assumed BLQ”; in the series on Rattus norvegicus [10] it was “Not sampled as not visualised in autoradiograph”. The Radiolabel recovery result is recorded as “Not detected assumed BLQ” with Heart; “Not detected assumed BLQ” with Brain [11]; 1.1 ugequiv/g in the series on Adrenal gland; “Not detected assumed BLQ” in the series on Lung; 0.16 ugequiv/g in the series on Thymus; “Not sampled as not visualised in autoradiograph” with Blood [12]. Moreover, the Radiolabel recovery with Rattus norvegicus [13] is on record as 0.06 ugequiv/g; with Pancreas [15], 0.43 ugequiv/g; with Blood [17] it was 0.17 ugequiv/g. Also, the Compound recovery in series [14] was more than 96%. The molecule further yielded an AUCt with Blood [16] of 6980 ngequiv.hr/g.
